# Assays:
# [1] = Drug metabolism in dog hepatocytes assessed as [3H]-3-(3,5-dimethyl-4-(6-(5-phenyl-1,3,4-oxadiazol-2-yl)-1H-benzo[d]imidazol-2-yl)phenyl)-2,2-dimethylpropanoic acid formation at 12.5 uM after 18 hrs; type: ADME, cell-based, Canis lupus familiaris, Hepatocyte
# How it was run: (§1)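 [3H]-labelled compound (12.5 µM) was incubated for 18 h with rat, dog, monkey or human hepatocytes, and metabolites were profiled.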
# [2] = AUC (0 to 8 hrs) in Sprague-Dawley rat at 1mg/kg, iv by LC/MS/MS analysis; type: ADME, organism-based; parameters: time < 8 hr, dose 1 mg/kg, route intravenous; conditions: in vivo
# How it was run: (§2)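 Male Sprague-Dawley rats, 200-300 g, dosed iv (n = 2) or po (n = 3) as solutions in NMP/PG or PEG400/ETPGS vehicles. Blood was taken from a jugular vein catheter at 0.083 (iv only), 0.25, 0.5, 1, 2, 4, 6 and 8 h into EDTA tubes, and plasma was analysed by LC-MS/MS. Values are means ± SD.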
# Salmonella typhimurium = test: Genotoxicity in histidine depleted Salmonella typhimurium TA100 assessed as increase in reverting mutations up to 1000 ug in absence of S9 metabolic activation by Ames test; type: toxicity; conditions: salmonella enterica subsp. enterica serovar typhimurium
# [3] = biological target: T1, Diacylglycerol O-acyltransferase 1 (Mus musculus, UniProt Q9Z2A7); test: Inhibition of DGTA1 in mouse C2C12 cells assessed as inhibition of triglyceride formation after 2 hrs by LC/MS/MS analysis; type: cell-based
# T1 sequence (Q9Z2A7 whole entry): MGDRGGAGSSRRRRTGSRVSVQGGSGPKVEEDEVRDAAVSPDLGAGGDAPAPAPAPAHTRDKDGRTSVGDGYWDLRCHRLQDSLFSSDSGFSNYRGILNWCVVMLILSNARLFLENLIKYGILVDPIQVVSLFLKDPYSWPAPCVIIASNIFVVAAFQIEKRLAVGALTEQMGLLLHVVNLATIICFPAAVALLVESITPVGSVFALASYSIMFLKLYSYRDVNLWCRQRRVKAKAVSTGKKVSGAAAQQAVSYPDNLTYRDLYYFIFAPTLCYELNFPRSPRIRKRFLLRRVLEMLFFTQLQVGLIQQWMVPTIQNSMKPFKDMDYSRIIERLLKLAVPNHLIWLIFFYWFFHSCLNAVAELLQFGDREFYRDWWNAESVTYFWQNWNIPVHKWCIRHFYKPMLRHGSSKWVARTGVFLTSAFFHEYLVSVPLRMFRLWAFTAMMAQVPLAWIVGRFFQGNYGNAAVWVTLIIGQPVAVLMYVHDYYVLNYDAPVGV
# How it was run: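 C2C12 cells were seeded in DMEM with 5 mM glucose and 10% FBS for 18 h at 37 °C. Medium was then replaced with DMEM, 5 mM glucose and 250 µM oleate-BSA plus inhibitor (0.5% DMSO final) for 2 h at 37 °C. Cells were extracted with butanol containing tripalmitolein internal standard and triglyceride was read by LC-MS/MS. An 11-point, 3-fold dose response was run in quadruplicate.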
# [4] = Oral bioavailability in Sprague-Dawley rat at 3 mg/kg by LC/MS/MS analysis; type: ADME, organism-based; conditions: in vivo; how it was run: as §2
# [5] = Drug metabolism in monkey hepatocytes assessed as [3H]-3-(3,5-dimethyl-4-(6-(5-phenyl-1,3,4-oxadiazol-2-yl)-1H-benzo[d]imidazol-2-yl)phenyl)-2,2-dimethylpropanoic acid formation at 12.5 uM after 18 hrs; type: ADME, cell-based, Macaca mulatta, Hepatocyte; conditions: rhesus monkey; how it was run: as §1
smiles,measurement,setting,value
COc1ccc(-c2nnc(-c3ccc4nc(-c5c(C)cc(CC(C)(C)C(=O)O)cc5C)[nH]c4c3)o2)cc1,Drug metabolism,[1],Metabolite_Detected
same,AUC(0-t) at 8 h,[2],3.86 µM·h
same,Activity,Salmonella typhimurium,Non-Toxic
same,IC50,[3],151 nM
same,bioavailability,[4],90%
same,Drug metabolism,[5],Metabolite_Detected
